Experimental data from ChEMBL document CHEMBL1134340, “GnRH antagonists: a new generation of long acting analogues incorporating p-ureido-phenylalanines at positions 5 and 6” (J Med Chem, 2001).
*1 amine or outer side, *2 acyl side, *3 side chain or, on linkers, in order; H or OH if unused. Where a SMILES comes first, the peptide text is derived from it. Side-chain parts run from the residue outwards. [ ]: non-standard residue; d: D form. dPhe(4-NHCONH2) = NC(=O)Nc1ccc(C[C@@H](N)C(=O)O)cc1; dPhe(4-NH2) = Nc1ccc(C[C@@H](N)C(=O)O)cc1; dPhe(4-Cl) = N[C@H](Cc1ccc(Cl)cc1)C(=O)O; Phe(4-NH2) = Nc1ccc(C[C@H](N)C(=O)O)cc1; d2Nal = N[C@H](Cc1ccc2ccccc2c1)C(=O)O; Lys(iPr) = CC(C)NCCCC[C@H](N)C(=O)O; d3Pal = N[C@H](Cc1cccnc1)C(=O)O; CO = O=C([*:1])[*:2]

Key:
Rattus norvegicus [1] = species: Rattus norvegicus; assay: Compound was tested for inhibition of Leutenizing hormone release at 96 hours (very long duration) in castrated male rat assay; assay type: functional; set-up: concentration or dose not given beside the values
Method in brief: (§1)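 Male Sprague-Dawley rats (180-200 g), castrated under ether 10 days earlier, 5 per group. 50 µg/rat given sc in 100 µL 40 mM phosphate buffer with 0.1% BSA and 0.6% DMSO; acyline run as internal standard. Tail blood taken predose and at 24, 48, 72, 96 (sometimes 120) h; plasma LH by RIA. Duration classed by >80% LH inhibition at each time.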

Rattus norvegicus [2] = species: Rattus norvegicus; assay: Compound was tested for inhibition of Leutenizing hormone release at 72 hours (long duration) in castrated male rat assay; assay type: functional; set-up: concentration or dose not given beside the values; method in brief: as §1
[3] = molecular target: T1, Gonadotropin-releasing hormone receptor (Homo sapiens, UniProt P30968); assay: Competitive antagonism of GnRH-induced response in the reporter gene assay; assay type: functional; conditions: read-out: pA2 (converted)
T1 sequence (P30968 whole entry): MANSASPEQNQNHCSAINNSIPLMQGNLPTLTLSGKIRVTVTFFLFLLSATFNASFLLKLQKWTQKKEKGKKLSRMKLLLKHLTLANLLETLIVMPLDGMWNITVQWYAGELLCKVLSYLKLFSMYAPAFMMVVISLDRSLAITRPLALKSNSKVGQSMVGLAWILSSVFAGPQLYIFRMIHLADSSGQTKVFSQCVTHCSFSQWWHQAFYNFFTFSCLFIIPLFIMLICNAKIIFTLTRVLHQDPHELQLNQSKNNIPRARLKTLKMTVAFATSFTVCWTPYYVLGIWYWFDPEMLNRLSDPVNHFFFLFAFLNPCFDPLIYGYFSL
Method in brief: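 Same HEK293 human GnRH receptor luciferase reporter cells. Seven-point GnRH curve (10 µM to 10 pM final) run in duplicate without or with four to five increasing compound concentrations (10 min preincubation, 37 °C), then 5 h and luminescence. GnRH EC50 at each level by four-parameter logistic fit, giving pA2; mean of two determinations in duplicate.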

[4] = molecular target: T1, Gonadotropin-releasing hormone receptor; assay: Antagonism of human GnHR receptor, determined in a reporter gene assay in HEK293 cells; assay type: functional, cell-based
Method in brief: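 HEK293 cells stably expressing cloned human GnRH receptor plus luciferase reporter under LH alpha subunit promoter, plated 24 h before assay. Compound in 1% DMSO added 10 min at 37 °C, then GnRH at 3 nM final; 5 h incubation, luciferase luminescence read. Six concentrations in duplicate; blank-subtracted cps as % of GnRH control; mean of two determinations.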

Rattus norvegicus [5] = species: Rattus norvegicus; assay: Compound was tested for inhibition of Leutenizing hormone release at 48 hours (intermediate duration) in castrated male rat assay; assay type: functional; set-up: concentration or dose not given beside the values; method in brief: as §1
Rattus norvegicus [6] = species: Rattus norvegicus; assay: Compound was tested for histamine release at a concentration of 100 ug/mL; assay type: functional
Method in brief: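 Sprague-Dawley rat peritoneal mast cells, Percoll-purified, in heparinized balanced salt solution with albumin, pH 7.2. Cells exposed to compound or vehicle for 2 min at 37 °C. Supernatant histamine measured spectrofluorometrically after o-phthalaldehyde derivatization; pellets lysed for retained histamine. Reported as % of total histamine released, corrected for spontaneous release in vehicle.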

| Structure (SMILES) | Inhibition (Rattus norvegicus [2]) [%] | Kb [3] [nM] | IC50 [4] [nM] | other results |
| --- | --- | --- | --- | --- |
| CC(=O)N[C@H](Cc1ccc2ccccc2c1)C(=O)N[C@H](Cc1ccc(Cl)cc1)C(=O)N[C@H](Cc1cccnc1)C(=O)N[C@@H](CO)C(=O)N[C@@H](Cc1ccc(NC(=O)[C@@H]2CC(=O)NC(=O)N2)cc1)C(=O)N[C@H](Cc1ccc(NC(N)=O)cc1)C(=O)N[C@@H](CC(C)C)C(=O)N[C@@H](CCCCNC(C)C)C(=O)N1CCC[C@H]1C(=O)N[C@H](C)CO | – | – | – | Inhibition (Rattus norvegicus [1]): >80% |
| CC(=O)NCc1ccc(C[C@@H](NC(=O)[C@H](Cc2ccc(NC(=O)[C@@H]3CC(=O)NC(=O)N3)cc2)NC(=O)[C@H](CO)NC(=O)[C@@H](Cc2cccnc2)NC(=O)[C@@H](Cc2ccc(Cl)cc2)NC(=O)[C@@H](Cc2ccc3ccccc3c2)NC(C)=O)C(=O)N[C@@H](CC(C)C)C(=O)N[C@@H](CCCCNC(C)C)C(=O)N2CCC[C@H]2C(=O)N[C@H](C)C(N)=O)cc1 | >80 | – | – | – |
| CCNC(=O)[C@@H]1CCCN1C(=O)[C@H](CCCCNC(C)C)NC(=O)[C@H](CC(C)C)NC(=O)[C@@H](Cc1ccc(NC(N)=O)cc1)NC(=O)[C@H](Cc1ccc(NC(=O)[C@@H]2CC(=O)NC(=O)N2)cc1)NC(=O)[C@H](CO)NC(=O)[C@@H](Cc1cccnc1)NC(=O)[C@@H](Cc1ccc(Cl)cc1)NC(=O)[C@@H](Cc1ccc2ccccc2c1)NC(C)=O | >80 | – | – | – |
| CC(=O)N[C@H](Cc1ccc2ccccc2c1)C(=O)N[C@H](Cc1ccc(Cl)cc1)C(=O)N[C@H](Cc1cccnc1)C(=O)N[C@@H](CO)C(=O)N[C@@H](Cc1ccc(NC(=O)[C@@H]2CC(=O)NC(=O)N2)cc1)C(=O)N[C@H](Cc1ccc(CNC(N)=O)cc1)C(=O)N[C@@H](CC(C)C)C(=O)N[C@@H](CCCCNC(C)C)C(=O)N1CCC[C@H]1C(=O)N[C@@H](C)CO | – | 0.631 | 5.5 | Inhibition (Rattus norvegicus [1]): >80% |
| CC(=O)Nc1ccc(C[C@@H](NC(=O)[C@H](Cc2ccc(NC(=O)C[C@@H]3NC(=O)NC3=O)cc2)NC(=O)[C@H](CO)NC(=O)[C@@H](Cc2cccnc2)NC(=O)[C@@H](Cc2ccc(Cl)cc2)NC(=O)[C@@H](Cc2ccc3ccccc3c2)NC(C)=O)C(=O)N[C@@H](CC(C)C)C(=O)N[C@@H](CCCCNC(C)C)C(=O)N2CCC[C@H]2C(=O)N[C@H](C)C(N)=O)cc1 | – | – | 8.1 | Inhibition (Rattus norvegicus [5]): >80% |
| CC(=O)Nc1ccc(C[C@@H](NC(=O)[C@H](Cc2ccc(NC(=O)[C@@H]3CNC(=O)N3)cc2)NC(=O)[C@H](CO)NC(=O)[C@@H](Cc2cccnc2)NC(=O)[C@@H](Cc2ccc(Cl)cc2)NC(=O)[C@@H](Cc2ccc3ccccc3c2)NC(C)=O)C(=O)N[C@@H](CC(C)C)C(=O)N[C@@H](CCCCNC(C)C)C(=O)N2CCC[C@H]2C(=O)N[C@H](C)C(N)=O)cc1 | >80 | 0.631 | 9.1 | – |
| CCNC(=O)[C@@H]1CCCN1C(=O)[C@H](CCCCNC(C)C)NC(=O)[C@H](CC(C)C)NC(=O)[C@@H](Cc1ccc(CNC(N)=O)cc1)NC(=O)[C@H](Cc1ccc(NC(=O)[C@@H]2CC(=O)NC(=O)N2)cc1)NC(=O)[C@H](CO)NC(=O)[C@@H](Cc1cccnc1)NC(=O)[C@@H](Cc1ccc(Cl)cc1)NC(=O)[C@@H](Cc1ccc2ccccc2c1)NC(C)=O | – | – | – | Inhibition (Rattus norvegicus [5]): >80% |
| CC(=O)Nc1ccc(C[C@@H](NC(=O)[C@H](Cc2ccc(NC(=O)[C@@H]3CC(=O)NC(=O)N3)cc2)NC(=O)[C@H](CO)NC(=O)[C@@H](Cc2cccnc2)NC(=O)[C@@H](Cc2ccc(Cl)cc2)NC(=O)[C@@H](Cc2ccc3ccccc3c2)NC(C)=O)C(=O)N[C@@H](CC(C)C)C(=O)N[C@@H](CCCCNC(C)C)C(=O)N2CCC[C@H]2C(=O)N[C@H](C)C(N)=O)cc1 | – | 1.26 | 4.3 | Inhibition (Rattus norvegicus [1]): >80%; HR (Rattus norvegicus [6]): 54% |
| CC(=O)Nc1ccc(C[C@@H](NC(=O)[C@H](Cc2ccc(NC(=O)C(NC(N)=O)NC(N)=O)cc2)NC(=O)[C@H](CO)NC(=O)[C@@H](Cc2cccnc2)NC(=O)[C@@H](Cc2ccc(Cl)cc2)NC(=O)[C@@H](Cc2ccc3ccccc3c2)NC(C)=O)C(=O)N[C@@H](CC(C)C)C(=O)N[C@@H](CCCCNC(C)C)C(=O)N2CCC[C@H]2C(=O)N[C@H](C)C(N)=O)cc1 | – | – | 8.9 | Inhibition (Rattus norvegicus [5]): >80% |
| CC(=O)N[C@H](Cc1ccc2ccccc2c1)C(=O)N[C@H](Cc1ccc(Cl)cc1)C(=O)N[C@H](Cc1cccnc1)C(=O)N[C@@H](CO)C(=O)N[C@@H](Cc1ccc(NC(=O)[C@@H]2CC(=O)NC(=O)N2)cc1)C(=O)N[C@H](CCCNC(N)=O)C(=O)N[C@@H](CC(C)C)C(=O)N[C@@H](CCCCNC(C)C)C(=O)N1CCC[C@H]1C(=O)N[C@H](C)C(N)=O | >80 | – | – | – |
| CC(=O)Nc1ccc(C[C@H](NC(=O)[C@H](CO)NC(=O)[C@@H](Cc2cccnc2)NC(=O)[C@@H](Cc2ccc(Cl)cc2)NC(=O)[C@@H](Cc2ccc3ccccc3c2)NC(C)=O)C(=O)N[C@H](Cc2ccc(NC(N)=O)cc2)C(=O)N[C@@H](CC(C)C)C(=O)N[C@@H](CCCCNC(C)C)C(=O)N2CCC[C@H]2C(=O)N[C@H](C)C(N)=O)cc1 (Ac-[d2Nal][dPhe(4-Cl)][d3Pal]S[Phe(4-NH2)](Ac)[dPhe(4-NHCONH2)]L[Lys(iPr)]P[dA]-NH2) | >80 | 0.501 | 6.1 | – |
| CNC(=O)Nc1ccc(C[C@H](NC(=O)[C@H](CO)NC(=O)[C@@H](Cc2cccnc2)NC(=O)[C@@H](Cc2ccc(Cl)cc2)NC(=O)[C@@H](Cc2ccc3ccccc3c2)NC(C)=O)C(=O)N[C@H](Cc2ccc(NC(=O)NC)cc2)C(=O)N[C@@H](CC(C)C)C(=O)N[C@@H](CCCCNC(C)C)C(=O)N2CCC[C@H]2C(=O)N[C@H](C)C(N)=O)cc1 (Ac-[d2Nal][dPhe(4-Cl)][d3Pal]S[Phe(4-NH2)]([CO-NHMe])[dPhe(4-NH2)]([CO-NHMe])L[Lys(iPr)]P[dA]-NH2) | – | – | – | Inhibition (Rattus norvegicus [5]): >80% |
| CC(=O)Nc1ccc(C[C@@H](NC(=O)[C@H](Cc2ccc(CNC(=O)[C@@H]3CC(=O)NC(=O)N3)cc2)NC(=O)[C@H](CO)NC(=O)[C@@H](Cc2cccnc2)NC(=O)[C@@H](Cc2ccc(Cl)cc2)NC(=O)[C@@H](Cc2ccc3ccccc3c2)NC(C)=O)C(=O)N[C@@H](CC(C)C)C(=O)N[C@@H](CCCCNC(C)C)C(=O)N2CCC[C@H]2C(=O)N[C@H](C)C(N)=O)cc1 | >80 | – | – | – |
| CC(=O)Nc1ccc(C[C@@H](NC(=O)[C@H](Cc2ccc(NC(=O)[C@H]3CC(=O)NC(=O)N3)cc2)NC(=O)[C@H](CO)NC(=O)[C@@H](Cc2cccnc2)NC(=O)[C@@H](Cc2ccc(Cl)cc2)NC(=O)[C@@H](Cc2ccc3ccccc3c2)NC(C)=O)C(=O)N[C@@H](CC(C)C)C(=O)N[C@@H](CCCCNC(C)C)C(=O)N2CCC[C@H]2C(=O)N[C@H](C)C(N)=O)cc1 | >80 | 1 | 8.6 | – |
| CC(=O)NCc1ccc(C[C@@H](NC(=O)[C@H](Cc2ccc(NC(=O)[C@H]3CC(=O)NC(=O)N3)cc2)NC(=O)[C@H](CO)NC(=O)[C@@H](Cc2cccnc2)NC(=O)[C@@H](Cc2ccc(Cl)cc2)NC(=O)[C@@H](Cc2ccc3ccccc3c2)NC(C)=O)C(=O)N[C@@H](CC(C)C)C(=O)N[C@@H](CCCCNC(C)C)C(=O)N2CCC[C@H]2C(=O)N[C@H](C)C(N)=O)cc1 | >80 | – | – | – |
| CC(=O)N[C@H](Cc1ccc2ccccc2c1)C(=O)N[C@H](Cc1ccc(Cl)cc1)C(=O)N[C@H](Cc1cccnc1)C(=O)N[C@@H](CO)C(=O)N[C@@H](Cc1ccc(NC(=O)[C@@H]2CC(=O)NC(=O)N2)cc1)C(=O)N[C@H](Cc1ccc(NC(N)=O)cc1)C(=O)N[C@@H](CC(C)C)C(=O)N[C@@H](CCCCNC(C)C)C(=O)N1CCC[C@H]1C(=O)N[C@@H](C)CO | >80 | – | – | – |
| CC(=O)N[C@H](Cc1ccc2ccccc2c1)C(=O)N[C@H](Cc1ccc(Cl)cc1)C(=O)N[C@H](Cc1cccnc1)C(=O)N[C@@H](CO)C(=O)N[C@@H](Cc1ccc(NC(=O)[C@@H]2CC(=O)NC(=O)N2)cc1)C(=O)N[C@H](Cc1ccc(CNC(N)=O)cc1)C(=O)N[C@@H](CC(C)C)C(=O)N[C@@H](CCCCNC(C)C)C(=O)N1CCC[C@H]1C(=O)N[C@H](C)CO | – | 1 | 7.8 | Inhibition (Rattus norvegicus [1]): >80% |
| CC(=O)Nc1ccc(C[C@H](NC(=O)[C@H](CO)NC(=O)[C@@H](Cc2cccnc2)NC(=O)[C@@H](Cc2ccc(Cl)cc2)NC(=O)[C@@H](Cc2ccc3ccccc3c2)NC(C)=O)C(=O)N[C@H](Cc2ccc(CNC(N)=O)cc2)C(=O)N[C@@H](CC(C)C)C(=O)N[C@@H](CCCCNC(C)C)C(=O)N2CCC[C@H]2C(=O)N[C@H](C)C(N)=O)cc1 | – | – | – | Inhibition (Rattus norvegicus [5]): >80% |
